Results published in ChEMBL document CHEMBL1141125, “Heteroaryl-substituted naphthalenes and structurally modified derivatives: selective inhibitors of CYP11B2 for the treatment of congestive heart failure and myocardial fibrosis” (J Med Chem, 2005).
In brackets after ≈: the same amount, converted by molar mass.

Key:
[1] = Solubility calculated with ACD/I-lab at pH 7.4; details: read-out: S
[2] = target: T1, Cytochrome P450 11B2, mitochondrial (Homo sapiens, UniProt P19099); test: Percent inhibition against human cytochrome P450 11B2 expressed in fission yeast, incubated with [14C]deoxycorticosterone; design: concentration or dose not given beside the values
T1 sequence (P19099 whole entry): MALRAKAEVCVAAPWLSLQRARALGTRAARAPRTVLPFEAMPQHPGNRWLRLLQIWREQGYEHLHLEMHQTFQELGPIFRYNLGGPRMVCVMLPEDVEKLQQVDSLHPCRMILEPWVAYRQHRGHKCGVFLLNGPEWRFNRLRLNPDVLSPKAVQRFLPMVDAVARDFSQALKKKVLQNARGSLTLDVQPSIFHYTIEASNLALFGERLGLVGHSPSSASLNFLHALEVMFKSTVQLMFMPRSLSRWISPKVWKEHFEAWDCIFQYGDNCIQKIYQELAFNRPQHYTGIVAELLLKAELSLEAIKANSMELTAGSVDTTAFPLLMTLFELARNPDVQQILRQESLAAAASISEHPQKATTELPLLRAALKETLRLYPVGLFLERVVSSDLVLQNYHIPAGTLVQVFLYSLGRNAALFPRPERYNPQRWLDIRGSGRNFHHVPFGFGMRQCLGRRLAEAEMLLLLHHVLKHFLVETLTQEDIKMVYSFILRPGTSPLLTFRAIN

[3] = organism: Homo sapiens; test: Ratio between inhibitory concentration of cytochrome P450 11B1 to cytochrome P450 11B2
How it was run: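 Confluent V79 MZh hamster lung fibroblasts expressing human CYP11B1 or CYP11B2, in DMEM. Preincubated 60 min at 37 °C with inhibitor at three or more concentrations. [4-14C]11-deoxycorticosterone substrate, 100 nM. Incubation 120 min for CYP11B1 and 40 min for CYP11B2; controls without inhibitor. Ethyl acetate extraction, then HPTLC with phosphoimager quantification, giving IC50.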

[4] = target: T2, Cytochrome P450 11B1, mitochondrial (Homo sapiens, UniProt P15538); test: Inhibitory concentration against human cytochrome P450 11B1 expressed in V79 MZh hamster lung fibroblasts, incubated with [14C]deoxycorticosterone
T2 sequence (P15538 whole entry): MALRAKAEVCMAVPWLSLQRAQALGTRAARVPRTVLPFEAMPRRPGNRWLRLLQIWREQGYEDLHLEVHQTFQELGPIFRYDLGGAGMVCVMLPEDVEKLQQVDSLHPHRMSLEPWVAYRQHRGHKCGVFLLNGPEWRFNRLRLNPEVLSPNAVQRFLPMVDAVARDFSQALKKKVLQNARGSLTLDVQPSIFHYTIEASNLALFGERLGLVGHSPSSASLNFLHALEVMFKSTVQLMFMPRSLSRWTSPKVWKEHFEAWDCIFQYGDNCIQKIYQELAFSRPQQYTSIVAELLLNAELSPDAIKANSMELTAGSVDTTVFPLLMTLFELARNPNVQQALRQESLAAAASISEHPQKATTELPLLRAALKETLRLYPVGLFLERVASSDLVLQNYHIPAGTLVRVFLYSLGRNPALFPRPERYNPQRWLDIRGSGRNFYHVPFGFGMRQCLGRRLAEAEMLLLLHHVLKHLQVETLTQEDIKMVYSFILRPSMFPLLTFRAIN

[5] = target: T1, Cytochrome P450 11B2, mitochondrial; test: Inhibitory concentration against human cytochrome P450 11B2 expressing in V79 MZh cells using [14C]deoxycorticosterone as substrate measured by screening assay; type: cell-based
[6] = target: T1, Cytochrome P450 11B2, mitochondrial; test: Inhibitory concentration against human cytochrome P450 11B2 expressed in V79 MZh hamster lung fibroblasts, incubated with [14C]deoxycorticosterone
[7] = target: T3, Aromatase (Homo sapiens, UniProt P11511)
T3 sequence (P11511 whole entry): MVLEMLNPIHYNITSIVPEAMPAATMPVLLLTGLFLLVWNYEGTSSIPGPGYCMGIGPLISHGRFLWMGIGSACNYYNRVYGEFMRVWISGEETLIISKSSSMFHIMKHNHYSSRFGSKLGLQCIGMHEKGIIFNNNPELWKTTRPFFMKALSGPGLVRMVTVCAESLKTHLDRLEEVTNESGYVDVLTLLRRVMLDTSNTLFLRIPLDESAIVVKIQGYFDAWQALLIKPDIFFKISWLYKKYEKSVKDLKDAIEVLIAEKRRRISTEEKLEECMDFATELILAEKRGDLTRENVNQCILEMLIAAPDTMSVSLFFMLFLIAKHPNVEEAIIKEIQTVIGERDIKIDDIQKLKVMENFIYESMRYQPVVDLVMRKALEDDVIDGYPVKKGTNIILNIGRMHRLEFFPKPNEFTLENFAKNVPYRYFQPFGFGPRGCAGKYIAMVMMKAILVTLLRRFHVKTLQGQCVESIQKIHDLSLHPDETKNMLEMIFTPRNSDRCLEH

[8] = target: T4, CYP11B1 (Homo sapiens, UniProt P15538); test: Inhibitory concentration against human cytochrome P450 11B1 expressed in V79 MZh hamster lung fibroblasts, incubated with [14C]deoxycorticosterone; details: human, V79 MZh hamster lung fibroblasts expressing human CYP11B1, probe [14C]deoxycorticosterone
T4 sequence (P15538 whole entry): T2 sequence (P15538 whole entry)

[9] = target: T5, Steroid 17-alpha-hydroxylase/17,20 lyase (Homo sapiens, UniProt P05093); test: Percent inhibition against recombinant human cytochrome P450 17A1 using progesterone; design: concentration or dose not given beside the values
T5 sequence (P05093 whole entry): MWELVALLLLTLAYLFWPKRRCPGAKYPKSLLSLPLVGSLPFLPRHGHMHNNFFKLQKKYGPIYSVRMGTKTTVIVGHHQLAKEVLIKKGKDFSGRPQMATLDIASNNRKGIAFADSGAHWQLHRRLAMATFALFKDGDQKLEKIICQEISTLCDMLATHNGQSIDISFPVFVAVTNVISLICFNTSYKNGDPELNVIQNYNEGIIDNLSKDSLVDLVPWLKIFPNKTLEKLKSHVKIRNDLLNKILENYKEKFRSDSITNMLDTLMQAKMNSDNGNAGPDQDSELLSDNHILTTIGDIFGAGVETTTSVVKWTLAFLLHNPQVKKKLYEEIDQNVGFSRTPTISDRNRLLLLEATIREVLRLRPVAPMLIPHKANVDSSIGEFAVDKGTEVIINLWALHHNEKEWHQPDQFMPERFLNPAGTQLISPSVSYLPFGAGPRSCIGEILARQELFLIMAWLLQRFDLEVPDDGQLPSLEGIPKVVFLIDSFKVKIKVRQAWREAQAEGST

[10] = target: Cytochrome P450 2D6 (Homo sapiens, UniProt P10635); test: Inhibition percent against human hepatic cytochrome P450 2D6 enzyme at 20 nM concentration; no inhibition
Chain of Cytochrome P450 2D6 (P10635 whole entry): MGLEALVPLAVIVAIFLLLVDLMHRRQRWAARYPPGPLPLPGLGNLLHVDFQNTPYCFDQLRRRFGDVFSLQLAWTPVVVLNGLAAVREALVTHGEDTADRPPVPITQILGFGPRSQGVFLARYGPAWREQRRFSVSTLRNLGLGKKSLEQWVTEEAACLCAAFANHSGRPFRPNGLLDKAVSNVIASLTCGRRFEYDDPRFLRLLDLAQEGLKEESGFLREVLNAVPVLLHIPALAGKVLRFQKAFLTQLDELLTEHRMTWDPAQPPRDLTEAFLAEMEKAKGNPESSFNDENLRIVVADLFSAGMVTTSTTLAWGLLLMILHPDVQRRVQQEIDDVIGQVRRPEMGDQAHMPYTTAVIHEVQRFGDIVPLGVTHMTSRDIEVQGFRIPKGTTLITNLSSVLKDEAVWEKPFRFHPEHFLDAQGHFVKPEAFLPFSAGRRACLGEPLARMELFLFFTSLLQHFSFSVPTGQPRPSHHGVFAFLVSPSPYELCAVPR

[11] = target: Cytochrome P450 3A4 (Homo sapiens, UniProt P08684); test: Inhibition percent against human hepatic cytochrome P450 3A4 enzyme at 50 uM concentration; no inhibition; type: ADME
Chain of Cytochrome P450 3A4 (P08684 whole entry): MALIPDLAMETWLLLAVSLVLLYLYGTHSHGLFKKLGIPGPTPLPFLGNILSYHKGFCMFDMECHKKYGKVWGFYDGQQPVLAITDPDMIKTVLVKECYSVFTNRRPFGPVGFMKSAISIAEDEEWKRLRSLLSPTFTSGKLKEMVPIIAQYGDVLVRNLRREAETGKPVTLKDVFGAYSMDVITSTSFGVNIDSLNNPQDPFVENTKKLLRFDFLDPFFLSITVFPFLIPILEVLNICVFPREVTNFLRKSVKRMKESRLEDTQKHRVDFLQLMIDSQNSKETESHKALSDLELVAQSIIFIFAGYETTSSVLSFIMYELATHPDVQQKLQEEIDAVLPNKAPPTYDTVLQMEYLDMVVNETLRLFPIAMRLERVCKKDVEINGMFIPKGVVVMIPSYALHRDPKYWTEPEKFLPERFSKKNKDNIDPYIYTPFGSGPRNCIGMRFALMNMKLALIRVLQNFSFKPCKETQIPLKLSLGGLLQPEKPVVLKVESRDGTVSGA

Row | solubility [1] | Inhibition [2] | Selectivity factor [3] | IC50 [4] | SMILES | also measured
1 | 200 µM (≈ 41.1 µg/mL) |  |  |  | c1cncc(-c2ccc3ccccc3c2)c1 | 
2 |  | 49% | 4 | 849 nM | COc1ccc2cc(-n3ccnc3)ccc2c1 | IC50 [5]: 218 nM; IC50 [6]: 218 nM
3 |  | 87% | 4 | 81 nM | COc1cc2ccccc2cc1-n1ccnc1 | IC50 [5]: 19.1 nM; IC50 [6]: 19 nM
4 | 230 µM (≈ 50.9 µg/mL) |  |  |  | Oc1ccc2cc(-c3cccnc3)ccc2c1 | 
5 | 39 µM (≈ 12.3 µg/mL) |  | 136 | 4480 nM | COc1ccc2cc(-c3cccnc3)ccc2c1Br | 
6 |  | 13% |  |  | c1cncc(-c2cnc3ccccc3n2)c1 | 
7 | 1.3 µM (≈ 0.369 µg/mL) |  | 196 | 2940 nM | Brc1ccc2cc(-c3cccnc3)ccc2c1 | IC50 [7]: > 36000 nM
8 |  | 41% | 0.7 |  | c1ccc2cc(-c3cnc[nH]3)ccc2c1 | IC50 [8]: 207 nM; IC50 [6]: 296 nM
9 |  | 17% | 10 | 6340 nM | c1ccc2ncc(-n3ccnc3)cc2c1 | IC50 [6]: 604 nM
10 |  | 36% |  |  | CCCOc1ccc2cc(-c3cccnc3)ccc2c1 | 
11 |  | 0% |  |  | COc1ccc2cc(-c3ccncc3)ccc2c1 | 
12 |  | 0% |  |  | NC(=O)c1ccc2cc(-c3cccnc3)ccc2c1 | 
13 |  |  |  |  | N#Cc1ccc(C2CCCc3cncn32)cc1 (stereo not drawn) [FADROZOLE] | Inhibition [9]: 5%
14 |  | 0% |  |  | CNC(=O)c1ccc2cc(-c3cccnc3)ccc2c1 | 
15 |  | 11% | 66 |  | c1ccc2cc(-c3cnco3)ccc2c1 | IC50 [6]: 12 nM
16 | 14 µM (≈ 3.78 µg/mL) |  | 94 | 2720 nM | COc1ccc2ccc(-c3cccnc3)c(Cl)c2c1 | IC50 [7]: > 36000 nM; Inhibition [9]: 94%
17 |  |  | 451 | 5420 nM | CCOc1ccc2cc(-c3cccnc3)ccc2c1 | Inhibition [10]: Not Active; Inhibition [11]: Not Active
18 | 160 µM (≈ 36.8 µg/mL) |  | 238 |  | N#Cc1ccc2cc(-c3cccnc3)ccc2c1 | IC50 [7]: > 36000 nM; Inhibition [9]: 73%
19 |  | 9% |  |  | COc1ccc2cc(-c3cccnc3)ccc2c1-c1cccnc1 | 
20 | 71 µM (≈ 18.7 µg/mL) | 74% | 145 |  | COC(=O)c1ccc2cc(-c3cccnc3)ccc2c1 | IC50 [6]: 72 nM
21 |  | 30% |  |  | COc1cc2ccccc2cc1-c1cccnc1 | IC50 [5]: > 500 nM
22 |  | 3% |  |  | c1ccc(COc2ccc3cc(-c4cccnc4)ccc3c2)cc1 | 
23 | 79 µM (≈ 18.6 µg/mL) |  |  |  | COc1ccc2cc(-c3cccnc3)ccc2c1 | Inhibition [9]: 72%
24 |  | 28% |  |  | Cn1cncc1-c1ccc2ccccc2c1 | 
25 | 7.2 µM (≈ 2.19 µg/mL) |  | 174 | 4900 nM | COc1ccc2c(Cl)c(-c3cccnc3)ccc2c1Cl | Inhibition [9]: 83%
26 | 7.6 µM (≈ 2.05 µg/mL) |  | 192 | 2520 nM | COc1ccc2cc(-c3cccnc3)ccc2c1Cl | 

Row | SMILES | solubility [1] | Inhibition [2] | Selectivity factor [3] | IC50 [4] | also measured
27 | c1ccc2cc(-n3ccnc3)ccc2c1 | 280 µM (≈ 54.4 µg/mL) |  |  | 1320 nM | IC50 [5]: 38.5 nM; IC50 [6]: 39 nM
28 | c1cncc(-c2cc3ccccc3c3ccccc23)c1 |  | 27% |  | 7550 nM | 
